Tests used:
[1] = target: Sodium-dependent dopamine transporter (Rattus norvegicus, UniProt P23977); assay: Displacement of [3H]WIN35428 from DAT in Sprague-Dawley rat striatal membranes incubated for 120 mins by microbeta scintillation counting method; type: cell membranes, Striatum, Membrane
[2] = target: Sodium-dependent serotonin transporter (Rattus norvegicus, UniProt P31652); assay: Displacement of [3H]citalopram from SERT in Sprague-Dawley rat midbrain membranes incubated for 60 mins by microbeta scintillation counting method; type: cell membranes, Membrane
[3] = target: Sigma non-opioid intracellular receptor 1 (Cavia porcellus, UniProt Q60492); assay: Displacement of [3H](+)-pentazocine from sigma 1 receptor in guinea pig brain cortex membranes after 120 mins by scintillation counting analysis; type: cell membranes, Membrane
In short: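 Male guinea pig cortex membranes in 10 mM Tris-HCl/0.32 M sucrose pH 7.4, 5.0 mg/well original wet weight; [3H](+)-pentazocine 3 nM final; inhibitor serial dilutions in 30% DMSO vehicle, triplicate; 120 min at RT; nonspecific with 10 μM PRE084 or (+)-pentazocine.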

D(2) dopamine receptor = D(2) dopamine receptor (Homo sapiens, UniProt P14416); assay: Displacement of [3H]-N-methylspiperone from human D2L receptor expressed in HEK293 cell membranes measured after 60 mins by microbeta scintillation counting method; set-up: species or system Membrane
In short: (§1)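 Membranes from HEK293 cells stably expressing human D2LR, D3R or D4.4R; 20 μg/well protein (D2LR, D3R) or 30 μg/well (D4.4R); [3H]-N-methylspiperone 0.4 nM final; half-log dilutions in 30% DMSO, triplicate; 60 min RT; nonspecific 10 μM (+)-butaclamol.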

D(3) dopamine receptor = D(3) dopamine receptor (Homo sapiens, UniProt P35462); assay: Displacement of [3H]-N-methylspiperone from human D3 receptor expressed in HEK293 cell membranes measured after 60 mins by microbeta scintillation counting method; set-up: species or system Membrane; in short: as §1
[4] = Displacement of [3H]-Nisoxetine from NET in Sprague-Dawley rat frontal cortex membrane after 180 mins by microbeta scintillation counting method; type: cell membranes
[5] = Metabolic stability in rat liver microsomes assessed as compound remaining at 10 uM incubated for 60 mins in presence of NADPH regenerating system by LC-MS/MS analysis; type: ADME, Microsome; conditions: 1 h
[6] = Metabolic stability in rat liver microsomes assessed as compound remaining at 10 uM in presence of NADPH regenerating system by LC-MS/MS analysis; type: ADME, Microsome
[7] = Metabolic stability in mouse liver microsomes assessed as compound remaining at 10 uM incubated for 60 mins in presence of NADPH regenerating system by LC-MS/MS analysis; type: ADME, Microsome; conditions: 1 h
[8] = Toxicity in Swiss Webster mouse assessed as stimulation of ambulatory activity by measuring total distance travelled at 1 to 30 mg/kg, ip measured every 5 mins for 2 hrs; type: organism-based; conditions: in vivo, dose 1-30 mg/kg
[9] = Toxicity in Swiss Webster mouse assessed as stimulation of ambulatory activity by measuring total distance travelled at 30 mg/kg, ip measured every 5 mins for 2 hrs; type: organism-based; conditions: in vivo
Rattus norvegicus = species: Rattus norvegicus; assay: Selectivity ratio of Ki for SERT in Sprague-Dawley rat midbrain membranes to Ki for DAT in Sprague-Dawley rat striatum membranes
[10] = Selectivity ratio of Ki for sigma 1 receptor in guinea pig brain cortex membranes to Ki for DAT in Sprague-Dawley rat striatum membranes; type: cell membranes
D(4) dopamine receptor = target: T1, D(4) dopamine receptor (Homo sapiens, UniProt P21917); assay: Displacement of [3H]-N-methylspiperone from human D4.4 receptor expressed in HEK293 cell membranes measured after 60 mins by microbeta scintillation counting method; set-up: species or system Membrane; in short: as §1
T1 sequence (P21917 whole entry): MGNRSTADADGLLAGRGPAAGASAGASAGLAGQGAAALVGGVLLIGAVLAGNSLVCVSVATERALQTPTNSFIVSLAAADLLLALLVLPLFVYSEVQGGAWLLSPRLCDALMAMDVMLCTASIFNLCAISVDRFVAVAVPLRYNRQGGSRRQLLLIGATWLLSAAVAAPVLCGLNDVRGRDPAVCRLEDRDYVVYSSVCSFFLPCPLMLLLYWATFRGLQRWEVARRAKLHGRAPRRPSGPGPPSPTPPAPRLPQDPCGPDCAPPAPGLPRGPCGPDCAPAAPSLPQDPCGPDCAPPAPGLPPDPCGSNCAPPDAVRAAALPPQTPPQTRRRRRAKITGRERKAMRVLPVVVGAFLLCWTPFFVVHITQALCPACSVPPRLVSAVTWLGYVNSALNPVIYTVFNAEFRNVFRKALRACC

D(3) dopamine receptor, sequence (P35462 whole entry): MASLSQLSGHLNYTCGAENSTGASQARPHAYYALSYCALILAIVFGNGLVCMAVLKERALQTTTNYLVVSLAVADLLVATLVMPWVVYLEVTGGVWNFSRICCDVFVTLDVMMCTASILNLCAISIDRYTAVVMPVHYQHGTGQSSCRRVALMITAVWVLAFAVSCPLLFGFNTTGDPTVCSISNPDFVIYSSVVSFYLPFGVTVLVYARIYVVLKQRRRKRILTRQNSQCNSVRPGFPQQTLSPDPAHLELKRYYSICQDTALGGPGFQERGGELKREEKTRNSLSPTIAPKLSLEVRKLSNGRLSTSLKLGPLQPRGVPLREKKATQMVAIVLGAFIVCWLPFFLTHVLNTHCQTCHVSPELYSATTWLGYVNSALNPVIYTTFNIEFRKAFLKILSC
Sigma non-opioid intracellular receptor 1, sequence (Q60492 whole entry): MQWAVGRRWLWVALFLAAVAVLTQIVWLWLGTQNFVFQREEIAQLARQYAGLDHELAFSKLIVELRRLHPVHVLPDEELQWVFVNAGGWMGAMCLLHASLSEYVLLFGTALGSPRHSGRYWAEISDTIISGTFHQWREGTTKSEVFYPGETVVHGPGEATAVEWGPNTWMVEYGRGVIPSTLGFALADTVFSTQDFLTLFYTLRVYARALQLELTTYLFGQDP
D(2) dopamine receptor, sequence (P14416 whole entry): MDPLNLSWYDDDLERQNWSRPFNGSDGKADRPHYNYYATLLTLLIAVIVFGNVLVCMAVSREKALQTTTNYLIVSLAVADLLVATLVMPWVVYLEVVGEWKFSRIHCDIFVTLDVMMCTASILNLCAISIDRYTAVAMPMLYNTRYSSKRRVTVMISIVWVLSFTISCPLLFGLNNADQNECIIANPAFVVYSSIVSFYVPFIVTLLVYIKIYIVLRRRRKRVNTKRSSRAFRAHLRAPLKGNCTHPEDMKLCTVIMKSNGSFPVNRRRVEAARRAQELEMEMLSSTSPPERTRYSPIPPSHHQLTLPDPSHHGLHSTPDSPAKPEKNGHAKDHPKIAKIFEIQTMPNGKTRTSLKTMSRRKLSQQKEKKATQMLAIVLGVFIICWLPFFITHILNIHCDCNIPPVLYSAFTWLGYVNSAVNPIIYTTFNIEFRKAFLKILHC
Sodium-dependent dopamine transporter, sequence (P23977 whole entry): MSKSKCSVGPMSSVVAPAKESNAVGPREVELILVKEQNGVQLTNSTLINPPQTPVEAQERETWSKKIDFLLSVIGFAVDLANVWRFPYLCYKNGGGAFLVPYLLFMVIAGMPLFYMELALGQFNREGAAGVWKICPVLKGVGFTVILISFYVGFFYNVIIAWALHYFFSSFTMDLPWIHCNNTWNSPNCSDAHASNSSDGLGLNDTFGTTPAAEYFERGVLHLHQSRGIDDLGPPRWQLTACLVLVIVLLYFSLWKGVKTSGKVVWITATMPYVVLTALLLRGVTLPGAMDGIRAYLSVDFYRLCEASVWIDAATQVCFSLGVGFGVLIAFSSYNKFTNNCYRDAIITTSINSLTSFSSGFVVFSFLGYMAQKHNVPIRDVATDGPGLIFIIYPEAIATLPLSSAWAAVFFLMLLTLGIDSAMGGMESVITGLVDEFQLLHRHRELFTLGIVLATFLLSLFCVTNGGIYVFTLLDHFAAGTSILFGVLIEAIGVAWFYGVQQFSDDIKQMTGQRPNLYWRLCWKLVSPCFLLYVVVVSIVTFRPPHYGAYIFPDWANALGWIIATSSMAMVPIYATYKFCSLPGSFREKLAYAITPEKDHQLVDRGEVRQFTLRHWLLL
Sodium-dependent serotonin transporter, sequence (P31652 whole entry): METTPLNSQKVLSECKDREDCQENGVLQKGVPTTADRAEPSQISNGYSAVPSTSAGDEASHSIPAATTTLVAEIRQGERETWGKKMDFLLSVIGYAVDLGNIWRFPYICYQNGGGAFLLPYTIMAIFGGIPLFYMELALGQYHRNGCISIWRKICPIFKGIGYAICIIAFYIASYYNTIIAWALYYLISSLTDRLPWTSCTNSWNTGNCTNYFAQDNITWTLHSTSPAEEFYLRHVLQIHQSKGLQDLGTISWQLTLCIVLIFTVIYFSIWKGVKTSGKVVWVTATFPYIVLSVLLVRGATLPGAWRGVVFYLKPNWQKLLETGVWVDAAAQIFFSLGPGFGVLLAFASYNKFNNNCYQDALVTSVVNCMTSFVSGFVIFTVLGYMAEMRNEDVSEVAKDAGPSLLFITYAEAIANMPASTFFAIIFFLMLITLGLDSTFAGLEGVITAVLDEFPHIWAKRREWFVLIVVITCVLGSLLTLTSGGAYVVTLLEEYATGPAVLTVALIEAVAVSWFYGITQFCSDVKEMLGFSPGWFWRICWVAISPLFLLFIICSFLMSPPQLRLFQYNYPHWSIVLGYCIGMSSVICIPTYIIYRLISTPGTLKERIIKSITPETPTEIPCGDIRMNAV

Row | Compound | Ki [1] | Ki [2] | Ki [3] | Ki (D(2) dopamine receptor) | Ki (D(3) dopamine receptor) | Ki [4] | Stabilty [5] | Stabilty [6] | Stabilty [7] | Activity [8] | Activity [9] | Ratio Ki (Rattus norvegicus) | Ratio Ki [10] | Ki (D(4) dopamine receptor)
1 | O=C(c1ccc(F)cc1F)N1CCC(NCCSC(c2ccc(F)cc2)c2ccc(F)cc2)CC1 | 0.03 µM | 0.296 µM | 0.0206 µM | 7.44 µM | 3.26 µM | 1.62 µM | 85% | 100% | 33% | < 3000 cm | – | – | – | –
2 | COC(=O)[C@H]1[C@@H](OC(=O)c2ccccc2)C[C@@H]2CC[C@H]1N2C [COCAINE] | – | – | – | – | – | – | – | – | – | – | 8000 cm | – | – | –
3 | [O-][S+](CCNC1CCN(Cc2ccc(F)cc2)CC1)C(c1ccc(F)cc1)c1ccc(F)cc1 (stereo unspecified) | – | – | 0.0265 µM | 12.4 µM | 12.4 µM | 11.2 µM | 95% | 100% | – | < 3000 cm | – | 7.37 | 0.52 | 76.8 µM
